Measured values taken from PubChem BioAssay.
The source made the active and inactive calls.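 Rule for the calls, unless noted: active = GFP response above 150% of the DMSO level; inconclusive = fewer than 70 events counted for a yeast strain; inactive = the rest.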

Assays:
[1] = RPL19A-GFP modulators, yeast TOR pathway, confirmation, cell-based, S. cerevisiae, flow cytometry, cherry picks, mother/daughter gates (AID 2270;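 active = GFP response below 50% of the DMSO control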); details: S. cerevisiae RPL19A-GFP strain, 3 h, at 10 µM, stronger effect = lower value, 100 = same GFP as DMSO wells
[2] = LAP4-GFP expression modulators in yeast, confirmation, cell-based, cherry picks, flow cytometry, mother/daughter gates (AID 2271;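 active = GFP response above 150% of the DMSO control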;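 note: ratio of sample to DMSO plate mean so 100% equals DMSO level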); details: S. cerevisiae LAP4-GFP strain, 3 h, at 10 µM, stronger effect = higher value, 100 means same as DMSO control
Procedure, shortened: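 System: Alexa 633-stained baker's yeast GFP-fusion strain / Medium: synthetic complete (SC) yeast growth medium / Doses: compound at 10 µM, single point / Times: 3 h treatment at 30 °C with rotation / Detection: HT flow cytometry, GFP fluorescence channel / Benchmarks: DMSO-only negative wells, rapamycin 400 ng/mL positive wells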

[3] = modulators of MEP2-GFP levels in yeast, confirmation, S. cerevisiae, flow cytometry GFP, cherry picks (AID 2272;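 active = GFP response above 150% of the DMSO control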;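 note: ratio of well signal to plate DMSO mean so 100% equals DMSO level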); details: S. cerevisiae MEP2-GFP strain, 3 h, at 10 µM, stronger effect = higher value
[4] = AGP1-GFP expression modulators, hit retest, confirmation, cell-based, flow cytometry, S. cerevisiae, cherry picks (AID 2273);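 note: median GFP channel fluorescence over the whole cell population gate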; details: S. cerevisiae AGP1-GFP strain, 3 h, at 10 µM
[5] = modulators of CIT2-GFP expression in yeast, confirmation, S. cerevisiae, GFP fusion, cherry picks, mother/daughter gates (AID 2274); details: S. cerevisiae CIT2-GFP strain, flow cytometry, 3 h, at 10 µM, stronger effect = higher value
[6] = measured here: daughter cell gate
[7] = measured here: mother cell gate
[8] = measured here: daughter cell gate response
[9] = measured here: mother cell gate response

SMILES	GFP response vs DMSO [1]	GFP response vs DMSO [1, 6] [%]	GFP response vs DMSO [1, 7] [%]	GFP response relative to DMSO [2]	GFP response relative to DMSO [2, 8] [%]	GFP response relative to DMSO [2, 9] [%]	GFP response vs DMSO [3]	GFP response, % of DMSO [4]	GFP response, % of DMSO [5]	GFP response, % of DMSO [5, 6] [%]	GFP response, % of DMSO [5, 7] [%]
Cc1cccc(NC(=O)CC2SC(=O)N(c3ccccc3)C2=O)c1 (configuration not stated)	96.6% (inactive)	99.4	93	126% (inactive)	128	126	109% (inactive)	93.9% (inactive)	104% (inactive)	106	97.3
Cc1csc(Nc2ccccc2C(F)(F)F)n1	96.2% (inactive)	94.2	95.9	105% (inactive)	104	108	101% (inactive)	94.3% (inactive)	97.2% (inactive)	97.6	94.9
CCc1ccc(CNC(=O)CCC(=O)N2Cc3cccc(OC)c3Oc3ncccc32)cc1	99.2% (inactive)	98.8	99.9	94.4% (inactive)	94.2	95.2	101% (inactive)	96.7% (inactive)	102% (inactive)	105	94.4
CCOC(=O)c1c(C)oc2c1c(C(c1ccncc1)N1CCOCC1)c(O)c1ccccc12 (configuration not stated)	102% (inactive)	109	89.6	186% (active)	167	180	131% (inactive)	101% (inactive)	103% (inactive)	114	94.4
CC(C)Oc1ccc(C(=O)/C=C2/C(=O)Nc3ccccc32)cc1	88.2% (inactive)	83.8	80.3	161% (active)	119	161	111% (inactive)	123% (inactive)	110% (inactive)	93.2	98.7
COc1ccc(Cl)cc1C(Nc1cccnc1)c1ccc2cccnc2c1O (configuration not stated)	97% (inactive)	98.8	95.2	121% (inactive)	109	127	116% (inactive)	97.1% (inactive)	109% (inactive)	115	101
O=C(O)CSc1nnc(-c2ccncc2)n1CCc1ccccc1	98.2% (inactive)	98.4	100	102% (inactive)	98.7	103	100% (inactive)	98.3% (inactive)	91.3% (inactive)	91.5	90.2
O=C1c2cccc3c(N4CCCCC4)ccc(c23)C(=O)N1CCO	100% (inactive)	94.9	94.9	99.5% (inactive)	99.1	98.4	105% (inactive)	103% (inactive)	103% (inactive)	101	96.8
COc1ccc(NC(=S)NCCCCCC(=O)C[N+](=O)[O-])cc1	96% (inactive)	96.4	96.1	90.2% (inactive)	91.2	89.7	98.3% (inactive)	98.7% (inactive)	99.7% (inactive)	101	97.3
CCC(=O)Nc1ccc(NC(=O)c2cc3ccccc3o2)cc1	103% (inactive)	99.3	104	99.5% (inactive)	99.1	98.4	101% (inactive)	101% (inactive)	97.3% (inactive)	95.6	96.8
O=[N+]([O-])c1c(Nc2ccccn2)cc(Cl)c2nonc12	139% (inactive)	86.3	129	478% (active)	123	522	966% (active)	143% (inactive)	979% (active)	103	906
COC(=O)Cc1csc(Nc2ccc(F)c(Cl)c2)n1	101% (inactive)	102	100	97.4% (inactive)	98.7	98.3	95.7% (inactive)	93.7% (inactive)	110% (inactive)	106	107
O=C(Nc1nnc(-c2ccc(F)cc2)o1)c1cccc([N+](=O)[O-])c1	102% (inactive)	97	101	157% (active)	169	152	110% (inactive)	97% (inactive)	101% (inactive)	103	99.3
O=S(=O)(c1ccc(Cl)cc1)c1snnc1-c1ccccc1	93.7% (inactive)	92.2	96.6	126% (inactive)	123	129	98.8% (inactive)	102% (inactive)	95.9% (inactive)	92.1	96.7
COc1ccccc1NC1=C(Cl)C(=O)N(c2ccccc2)C1=O	103% (inactive)	103	103	93.7% (inactive)	92	94.1	103% (inactive)	97% (inactive)	103% (inactive)	105	101
C=CCNC(=O)/C(C#N)=C/c1c(N(Cc2ccccc2)Cc2ccccc2)nc2ccccn2c1=O	98.8% (inactive)	98.6	98.8	99.8% (inactive)	99.7	99.2	103% (inactive)	101% (inactive)	94.7% (inactive)	96.8	94.7
O=c1[nH]c(CN2CCCCC2)nc2c1C1(CCCCC1)Cc1ccccc1-2	100% (inactive)	100	100	98.7% (inactive)	98.7	101	100% (inactive)	99.2% (inactive)	99.1% (inactive)	96.5	98.7
COc1cc(NC(=O)c2ccccc2[N+](=O)[O-])ccc1NC(=O)c1cc2ccccc2o1	101% (inactive)	99.1	101	97% (inactive)	97.5	97.3	103% (inactive)	101% (inactive)	97.3% (inactive)	97.4	95.6
Cc1cccc(Sc2ccc([N+](=O)[O-])cc2[N+](=O)[O-])n1	102% (inactive)	100	102	97.4% (inactive)	100	98.3	104% (inactive)	101% (inactive)	100% (inactive)	101	99.8
COc1ccccc1C(=O)NNC(=O)C(=O)Nc1cccc(Cl)c1C	106% (inactive)	111	101	112% (inactive)	118	109	116% (inactive)	109% (inactive)	119% (inactive)	122	113
c1cnc2c(SCc3ccc(-c4nnco4)cc3)cccc2c1	98.2% (inactive)	96.4	97.5	108% (inactive)	108	110	106% (inactive)	104% (inactive)	94.4% (inactive)	90.5	96
Cc1cccc(NC(=S)NCC23C=CC(O2)C2C(=O)N(c4ccc(Cl)cc4)C(=O)C23)c1 (configuration not stated)	100% (inactive)	103	99.8	103% (inactive)	102	104	102% (inactive)	100% (inactive)	104% (inactive)	104	103
